Experimental data from ChEMBL document CHEMBL2331185, “Structures and cytotoxic evaluation of new and known acyclic Ene-Ynes from an American Samoa Petrosia sp. Sponge” (J Nat Prod, 2013).

Experiments:
[1] = Cytotoxicity against human H522-T1 cells after 96 hrs by CellTiter-Glo luminescent assay; assay type: functional, cell-based; settings: H522-T1, 96 h
Outline: (§1)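 Tumour cells grown in 96-well plates without or with continuous test compound for 96 h. Growth measured by CellTiter-Glo luminescence. IC50 is the concentration inhibiting growth by 50% relative to untreated cells. Two separate replicate experiments.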

[2] = tested on: A2058; test: Selectivity index, ratio of IC50 for human IMR90 cells to IC50 for human A2058 cells; assay type: functional
Outline: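 SI calculated from the relative IC50 response of quiescent IMR-90 fibroblasts versus A2058 melanoma cells. IMR-90 IC50 comes from the 96 h low-serum quiescent assay; A2058 IC50 comes from the 96 h continuous-exposure proliferating assay. Both read by CellTiter-Glo.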

[3] = tested on: IMR-90; test: Cytotoxicity against human IMR90 cells after 96 hrs by CellTiter-Glo luminescent assay; assay type: cell-based; settings: IMR-90, 96 h
Outline: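 Fibroblasts grown 4 days to confluency in MEM with 10% FBS, L-glutamine and penicillin/streptomycin. After washing, cells were held 3 more days in MEM with 0.1% FBS to reach quiescence. Compound added, then incubation 96 h at 37°C. Viability measured as cellular ATP by CellTiter-Glo.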

[4] = tested on: A2058; test: Cytotoxicity against human A2058 cells after 96 hrs by CellTiter-Glo luminescent assay; assay type: functional, cell-based; settings: A2058, 96 h; outline: as §1
[5] = Cytotoxicity against human H460 cells after 96 hrs by CellTiter-Glo luminescent assay; assay type: functional, cell-based; settings: NCI-H460, 96 h; outline: as §1

Which results are given for `C#C[C@H](O)/C=C/CCCCCCCCCC#CCCCCCCCCCCCC/C=C\C#CC(=O)O`?
IC50 [1]: 8400 nM; Ratio IC50 [2]: 0.1; IC50 [3]: 400 nM; IC50 [4]: 6400 nM; IC50 [5]: 7300 nM

Which IC50 [1] does the source give for `C#C[C@H](O)/C=C/CCCCCCCC#C/C=C\CCCCCCCCCCCC/C=C\C#CC(=O)O` here?
The IC50 was 4600 nM.

And the “Ratio IC50” value [2]?
Its value is 0.1.

And the IC50 [3]?
Its IC50 is 300 nM.

What about the IC50 [4] of the same compound?
The IC50 was 3800 nM.

And the IC50 [5]?
The IC50 was 3100 nM.

With `C#C[C@H](O)/C=C/CCCCCCCCCCC/C=C/C(O)CCCCCCCCC/C=C\C#CC(=O)O` (stereo partly drawn) as the compound, how does the IC50 [1] read?
Its IC50 is greater than 10000 nM.

What about the “Ratio IC50” value [2] of the same compound?
The value was 0.

What about the IC50 [3] of the same compound?
Its IC50 is 200 nM.

What about the IC50 [4] of the same compound?
Its IC50 is 8100 nM.

And the IC50 [5]?
The IC50 was greater than 10000 nM.

Which IC50 [1] does the source give for `C#CC(O)/C=C/CCCCCCCCC/C=C\CCCCCCCCCCCC(O)C#CC#CCO` (stereo not drawn) here?
The IC50 was 800 nM.

What about the “Ratio IC50” value [2] of the same compound?
Its value is 1.

And the IC50 [3]?
Its IC50 is 400 nM.

And the IC50 [4]?
Its IC50 is 400 nM.

And the IC50 [5]?
Its IC50 is 400 nM.

What does the source list for `C#CC(O)/C=C/CCCCCCCC#C/C=C\CCCCCCCCCCCC(O)C#CC#CCO` (stereo not drawn)?
IC50 [1]: 600 nM; Ratio IC50 [2]: 0.8; IC50 [3]: 300 nM; IC50 [4]: 400 nM; IC50 [5]: 1000 nM

Which IC50 [1] does the source give for `C#CC(O)/C=C/CCCCCCCC#C/C=C\CCCCCCCCCCCCCC(O)C#CC#CCO` (stereo not drawn) here?
Its IC50 is 1100 nM.

And the “Ratio IC50” value [2]?
The value was 0.6.

And the IC50 [3]?
Its IC50 is 500 nM.

What about the IC50 [4] of the same compound?
Its IC50 is 800 nM.

What about the IC50 [5] of the same compound?
Its IC50 is 700 nM.

For `C#CC(O)/C=C/CCCCCCCCCCCC#CCCCCCCCCCCCC(O)C#CC#CCO` (stereo not drawn), which IC50 [1] is on record?
Its IC50 is 2700 nM.

What about the “Ratio IC50” value [2] of the same compound?
The value was 1.2.

And the IC50 [3]?
Its IC50 is 1600 nM.

What about the IC50 [4] of the same compound?
Its IC50 is 1300 nM.

And the IC50 [5]?
The IC50 was 1200 nM.

Which IC50 [1] does the source give for `C#CC(O)/C=C/CCCCCCCCCC(O)CCCCCCCCCCCC(O)C#CC#CCO` (stereo not drawn) here?
The IC50 was 1200 nM.

And the IC50 [4]?
The IC50 was 800 nM.

And the IC50 [5]?
The IC50 was 800 nM.

For `CC[C@]1(O)C[C@@H]2CN(CCc3c([nH]c4ccccc34)[C@@](C(=O)OC)(c3cc4c(cc3OC)N(C)[C@H]3[C@@](O)(C(=O)OC)[C@H](OC(C)=O)[C@]5(CC)C=CCN6CC[C@]43[C@@H]65)C2)C1` [VINBLASTINE], which IC50 [1] is on record?
The IC50 was 9 nM.

And the “Ratio IC50” value [2]?
The value was greater than 250.

And the IC50 [3]?
The IC50 was greater than 1000 nM.

What about the IC50 [4] of the same compound?
Its IC50 is 4 nM.

What about the IC50 [5] of the same compound?
The IC50 was 2 nM.
